# Source: ChEMBL document CHEMBL3399972, “Structure-activity relationships of a novel pyranopyridine series of Gram-negative bacterial efflux pump inhibitors” (Bioorg Med Chem, 2015)
# The source made the active and inactive calls. Where a SMILES comes first, the peptide text is derived from it. Bridges are numbered along the chain shown (N, C = ends). [ ]: non-standard residue; d: D form. Dab = NCC[C@H](N)C(=O)O
# Key:
# [1] = system: Escherichia coli; assay: Antibacterial activity against wild-type Escherichia coli AB1157; assay type: functional
# Outline: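 MIC determined according to CLSI guidelines, with modifications described in earlier work.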
# [2] = system: Escherichia coli; assay: Antibacterial activity against TolC-deficient Escherichia coli AB1157; assay type: functional
# Outline: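 MIC determined following CLSI guidelines, with modifications from the authors' earlier work, in the TolC-deficient mutant of E. coli AB1157.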
# [3] = system: Escherichia coli; assay: Inhibition of multidrug resistance efflux pump in wild-type Escherichia coli AB1157 assessed as concentration required to reduce piperacillin MIC by 4-fold by checkerboard assay
# [4] = system: Escherichia coli; assay: Antibacterial activity against Escherichia coli at 100 uM; assay type: functional, organism-based
# [5] = system: HeLa; assay: Cytotoxicity against human HeLa cells; assay type: cell-based
# [6] = system: Escherichia coli; assay: Inhibition of lactose permease-dependent [3H]TMG uptake in Escherichia coli HN1157 up to 20 uM
# Outline: (§1)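 Proton motive force probed in E. coli HN1157 by LacY permease-mediated accumulation of [methyl-3H] thiogalactopyranoside (stock 1 mCi/ml, 7 Ci/mmol), compounds tested at concentrations up to 20 µM.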
# [7] = system: Escherichia coli; assay: Effect on outer membrane permeability in AcrAB-deficient Escherichia coli HN1159 assessed as influx of nitrocefin at 20 uM; assay type: functional
# [8] = system: Escherichia coli; assay: Inhibition of lactose permease in Escherichia coli HN1157 assessed as [3H]TMG accumulation up to 20 uM relative to control; outline: as §1
# [9] = system: Escherichia coli; assay: Inhibition of multidrug resistance efflux pump in Escherichia coli assessed as concentration required to reduce levofloxacin MIC by 4-fold by checkerboard assay
# [10] = Aqueous solubility of the compound by nephlometric method; assay type: physicochemical
# Outline: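 Maximum solubility in water, measured by nephelometry.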
# [11] = Metabolic stability in mouse liver microsomes assessed as compound remaining at 25 uM after 60 mins by HPLC analysis in presence of NADPH; assay type: ADME; details: read-out: Stability
# Outline: (§2)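 Human or mouse liver microsomes at 0.5 mg/mL in 100 mM potassium phosphate pH 7.4 with 3 mM MgCl2, test compound 25 µM final, with or without (control) 2 mM NADPH; 37 °C for one hour, then stopped with equal volume acetonitrile containing 0.1% trifluoroacetic acid. Value: peak area with NADPH relative to no-NADPH control, as percent remaining.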
# [12] = Metabolic stability in human liver microsomes assessed as compound remaining at 25 uM after 60 mins by HPLC analysis in presence of NADPH; assay type: ADME; details: read-out: Stability; outline: as §2
# [13] = Inhibition of mouse liver microsome CYP3A4 at 3 uM after 10 mins by luminescence assay; assay type: ADME; details: microsomes
# [14] = system: Escherichia coli; assay: Effect on outer membrane permeability in AcrAB-deficient Escherichia coli HN1159 assessed as influx of nitrocefin at 20 ug/ml; assay type: functional
# [15] = system: Enterobacteriaceae; assay: Antimicrobial activity against Enterobacteriaceae; assay type: functional
# [16] = system: Escherichia coli; assay: Inhibition of lactose permease in Escherichia coli HN1157 assessed as [3H]TMG accumulation up to 100 uM relative to control
SMILES,MIC [1],MIC [2],INH [3],Activity [4],CC50 [5],inhibition [6],Activity [7],[3H]TMG accumulation relative to control [8],INH [9],solubility kinetic [10],"remaining at 1 h, 25 µM [11]","remaining at 1 h, 25 µM [12]",inhibition (INH) [13],Activity [14],MIC [15],inhibition [16]
C[C@H]1COc2c(N3CCN(C)CC3)c(F)cc3c(=O)c(C(=O)O)cn1c23 [LEVOFLOXACIN],0.063 µM,0.016 µM,,,,,,,,,,,,,,
CC1CN(c2nc(SCCc3cccc(F)c3)c(C#N)c3c2COC(C)(C)C3)CC(C)O1 (stereo not drawn),,,1.6 µM,inactive,> 100 µM,inactive,99%,103%,1.6 µM,,,,,,,
C=CC(=O)Nc1ccc(CCSc2nc(N3CC(C)OC(C)C3)c3c(c2C#N)CC(C)(C)OC3)cc1 (stereo not drawn),,,0.05 µM,inactive,62.4 µM,inactive,89%,99%,0.1 µM,25 µM,49%,100%,,,,
COc1cccc(CCSc2nc(N3CCOCC3)c3c(c2C#N)CC(C)(C)OC3)c1,,,1.6 µM,inactive,> 100 µM,inactive,94%,99%,2.4 µM,50 µM,0%,8%,29%,,,
CCN1CCN(C(=O)N[C@@H](C(=O)N[C@@H]2C(=O)N3[C@@H]2SC(C)(C)[C@@H]3C(=O)O)c2ccccc2)C(=O)C1=O [PIPERACILLIN],4 µM,0.125 µM,,,,,,,,,,,,,,
COCCN1CCN(c2nc(SCCc3ccc(OC)c(OC)c3)c(C#N)c3c2COC(C)(C)C3)CC1,,,0.4 µM,inactive,38.8 µM,inactive,100%,100%,1.6 µM,≥ 100 µM,13%,20%,48%,,,
CC1CN(c2nc(SCCc3ccc(NC(=N)N)cc3)c(C#N)c3c2COC(C)(C)C3)CC(C)O1 (stereo not drawn),,,0.8 µM,inactive,12 µM,inactive,,86%,0.8 µM,100 µM,90%,90%,9%,,,
CC1CN(c2nc(SCCc3ccc(N)cc3)c(C#N)c3c2COC(C)(C)C3)CC(C)O1 (stereo not drawn),,,0.8 µM,inactive,52.2 µM,inactive,102%,100%,0.8 µM,12 µM,72%,76%,59%,,,
CC(C)C[C@@H]1NC(=O)[C@@H](Cc2ccccc2)NC(=O)[C@H](CCN)NC(=O)[C@@H](NC(=O)[C@H](CCN)NC(=O)[C@@H](N)[C@@H](C)O)CCNC(=O)[C@H]([C@@H](C)O)NC(=O)[C@H](CCN)NC(=O)[C@H](CCN)NC1=O [POLYMYXIN B NONAPEPTIDE] (H-T[Dab][Dab][Dab][dF]L[Dab][Dab]T; lactam 3-C),,,,,,,,,,,,,,162%,,
CC1CN(c2nc(SCCc3ccc(NC(=O)OC(C)(C)C)cc3)c(C#N)c3c2COC(C)(C)C3)CC(C)O1 (stereo not drawn),,,0.4 µM,inactive,> 100 µM,inactive,99%,,0.8 µM,100 µM,66%,59%,0%,,,
CC1(C)Cc2c(C#N)c(SCCc3ccccc3)nc(N3CCOCC3)c2CO1,,,3.1 µM,inactive,> 100 µM,inactive,90%,102%,3.1 µM,12 µM,0%,0%,,,≥ 100 µM,
CC(=O)Nc1ccc(CCSc2nc(N3CC(C)OC(C)C3)c3c(c2C#N)CC(C)(C)OC3)cc1 (stereo not drawn),,,0.1 µM,inactive,60.5 µM,inactive,100%,97%,0.1 µM,50 µM,0%,37%,61%,,,
CC1CN(c2nc(SCCc3cccnc3)c(C#N)c3c2COC(C)(C)C3)CC(C)O1 (stereo not drawn),,,3.1 µM,inactive,42.6 µM,inactive,86%,,12.5 µM,≥ 100 µM,19%,53%,0%,,,
N#CC(C#N)=NNc1cccc(Cl)c1,,,,,,,,,,,,,,,,3%
COCCN1CCN(c2nc(SCCc3ccc(OC)cc3)c(C#N)c3c2COC(C)(C)C3)CC1,,,3.1 µM,inactive,34.8 µM,inactive,94%,103%,6.3 µM,≥ 100 µM,17%,,42%,,,
